# Reference: ChEMBL document CHEMBL2429849, “Substrate-based fragment identification for the development of selective, nonpeptidic inhibitors of striatal-enriched protein tyrosine phosphatase” (J Med Chem, 2013)
# T1: Tyrosine-protein phosphatase non-receptor type 5 (Homo sapiens, UniProt P54829)
# T1 sequence (P54829 whole entry): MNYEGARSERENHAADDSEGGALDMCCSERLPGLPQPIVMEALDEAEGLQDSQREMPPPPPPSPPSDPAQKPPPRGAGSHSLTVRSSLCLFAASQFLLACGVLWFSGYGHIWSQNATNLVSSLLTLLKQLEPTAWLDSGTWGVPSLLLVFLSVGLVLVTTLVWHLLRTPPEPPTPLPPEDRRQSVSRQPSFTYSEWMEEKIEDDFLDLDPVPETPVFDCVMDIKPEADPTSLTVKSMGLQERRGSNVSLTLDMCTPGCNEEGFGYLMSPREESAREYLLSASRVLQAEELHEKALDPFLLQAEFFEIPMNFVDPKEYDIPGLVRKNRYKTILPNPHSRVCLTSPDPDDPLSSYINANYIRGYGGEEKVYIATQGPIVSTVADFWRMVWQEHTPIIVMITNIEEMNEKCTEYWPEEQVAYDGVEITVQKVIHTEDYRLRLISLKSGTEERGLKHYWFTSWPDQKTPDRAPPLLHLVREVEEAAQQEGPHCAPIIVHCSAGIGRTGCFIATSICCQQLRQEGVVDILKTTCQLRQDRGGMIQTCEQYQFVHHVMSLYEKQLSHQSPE
# T2: Dual specificity protein phosphatase 10 (Homo sapiens, UniProt Q9Y6W6)
# T2 sequence (Q9Y6W6 whole entry): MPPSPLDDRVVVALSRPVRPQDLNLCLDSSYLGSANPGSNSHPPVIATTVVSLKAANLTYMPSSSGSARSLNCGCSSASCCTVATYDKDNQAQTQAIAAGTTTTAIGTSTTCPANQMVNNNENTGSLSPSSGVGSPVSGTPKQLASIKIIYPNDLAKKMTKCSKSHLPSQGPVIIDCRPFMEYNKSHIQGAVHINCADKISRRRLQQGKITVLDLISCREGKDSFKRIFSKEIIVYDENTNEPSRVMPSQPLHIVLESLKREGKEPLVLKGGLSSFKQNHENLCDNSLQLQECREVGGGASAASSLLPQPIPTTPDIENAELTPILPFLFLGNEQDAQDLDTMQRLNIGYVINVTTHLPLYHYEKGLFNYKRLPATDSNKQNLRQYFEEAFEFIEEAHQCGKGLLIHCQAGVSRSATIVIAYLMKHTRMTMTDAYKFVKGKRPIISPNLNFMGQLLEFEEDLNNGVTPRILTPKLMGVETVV
# T3: Receptor-type tyrosine-protein phosphatase C (Homo sapiens, UniProt P08575)
# T3 sequence (P08575 whole entry): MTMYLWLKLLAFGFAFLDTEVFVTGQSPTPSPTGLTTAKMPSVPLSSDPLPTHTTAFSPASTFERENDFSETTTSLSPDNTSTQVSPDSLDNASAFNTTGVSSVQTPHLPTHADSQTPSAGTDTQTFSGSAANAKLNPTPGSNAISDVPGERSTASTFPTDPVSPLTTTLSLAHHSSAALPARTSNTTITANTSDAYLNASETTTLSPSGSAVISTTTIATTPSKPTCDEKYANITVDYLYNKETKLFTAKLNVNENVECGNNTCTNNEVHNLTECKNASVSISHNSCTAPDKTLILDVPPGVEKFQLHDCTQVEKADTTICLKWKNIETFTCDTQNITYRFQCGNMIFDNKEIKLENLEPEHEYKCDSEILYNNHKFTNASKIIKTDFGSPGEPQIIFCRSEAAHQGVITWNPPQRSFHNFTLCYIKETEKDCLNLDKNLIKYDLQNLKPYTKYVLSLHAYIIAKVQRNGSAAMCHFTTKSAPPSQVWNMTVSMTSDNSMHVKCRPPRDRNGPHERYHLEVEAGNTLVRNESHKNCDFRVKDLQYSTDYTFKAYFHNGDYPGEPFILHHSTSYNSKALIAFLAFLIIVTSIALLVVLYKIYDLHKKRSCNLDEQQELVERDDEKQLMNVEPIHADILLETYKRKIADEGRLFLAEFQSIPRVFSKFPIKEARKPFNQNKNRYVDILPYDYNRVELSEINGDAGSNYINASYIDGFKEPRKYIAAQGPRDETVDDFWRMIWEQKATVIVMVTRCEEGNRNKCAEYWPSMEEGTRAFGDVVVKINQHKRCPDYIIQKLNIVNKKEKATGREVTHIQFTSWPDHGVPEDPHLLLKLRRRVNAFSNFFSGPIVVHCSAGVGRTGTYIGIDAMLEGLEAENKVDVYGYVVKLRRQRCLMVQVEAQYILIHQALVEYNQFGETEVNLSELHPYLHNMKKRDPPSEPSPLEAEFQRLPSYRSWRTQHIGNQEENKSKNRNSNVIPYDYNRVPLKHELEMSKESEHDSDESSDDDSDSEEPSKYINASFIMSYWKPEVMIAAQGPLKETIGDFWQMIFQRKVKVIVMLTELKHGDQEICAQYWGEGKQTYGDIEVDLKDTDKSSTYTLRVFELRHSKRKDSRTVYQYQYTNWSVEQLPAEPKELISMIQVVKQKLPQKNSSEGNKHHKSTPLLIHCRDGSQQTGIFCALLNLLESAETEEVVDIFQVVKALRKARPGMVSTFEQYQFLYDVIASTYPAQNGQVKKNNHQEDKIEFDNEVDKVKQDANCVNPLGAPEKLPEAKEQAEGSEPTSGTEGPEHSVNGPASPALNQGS
# T4: Tyrosine-protein phosphatase non-receptor type 2 (Homo sapiens, UniProt P17706)
# T4 sequence (P17706 whole entry): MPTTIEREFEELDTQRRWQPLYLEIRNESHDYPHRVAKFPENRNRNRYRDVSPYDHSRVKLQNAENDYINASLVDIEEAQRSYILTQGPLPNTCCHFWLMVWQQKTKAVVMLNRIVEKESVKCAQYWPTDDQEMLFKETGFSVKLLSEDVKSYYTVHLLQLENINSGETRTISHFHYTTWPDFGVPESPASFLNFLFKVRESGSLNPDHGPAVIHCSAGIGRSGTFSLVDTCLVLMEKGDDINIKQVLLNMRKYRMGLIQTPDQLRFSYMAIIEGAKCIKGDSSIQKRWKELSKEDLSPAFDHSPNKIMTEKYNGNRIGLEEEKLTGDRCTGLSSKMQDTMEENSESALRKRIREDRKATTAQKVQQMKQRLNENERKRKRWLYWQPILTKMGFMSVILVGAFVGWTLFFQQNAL
# B1: Tyrosine-protein phosphatase non-receptor type 5 (Homo sapiens), P54829 (protein)
# chain: T1 sequence (P54829 whole entry)
# Legend:
# [1] = molecular target: T1, Tyrosine-protein phosphatase non-receptor type 5; test: Inhibition of human STEP using pNPP as substrate after 5 mins by spectrophotometric plate reader analysis
# [2] = molecular target: T2, Dual specificity protein phosphatase 10; test: Inhibition of human MKP5 using DiFMUP as substrate after 5 mins by spectrophotometric plate reader analysis
# In short: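 The […] substrate was DiFMUP. Buffer was Tris-HCl pH 8.0 with Triton X-100 and 5 mM DTT. Inhibitor was preincubated with enzyme for 5 min at 27 °C before adding substrate. Ki from nonlinear regression of initial-rate substrate–velocity data at several inhibitor concentrations; at least duplicate.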
# [3] = species on record: Homo sapiens; test: Selectivity ratio of Ki for human CD45 to Ki for human STEP
# In short: (§1)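 STEP, CD45, LAR and TC-PTP used pNPP (500 μM) in imidazole/NaCl pH 7.0 with Triton X-100, read at 405 nm for 20 min. MKP5 used DiFMUP in Tris-HCl pH 8.0. The enzyme's own pNPP KM was used in analysis; ratio of the Ki values.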
# [4] = species on record: Homo sapiens; test: Selectivity ratio of Ki for human MKP5 to Ki for human STEP; in short: as §1
# [5] = species on record: Homo sapiens; test: Selectivity ratio of Ki for human TC-PTP to Ki for human STEP; in short: as §1
# [6] = molecular target: T3, Receptor-type tyrosine-protein phosphatase C; test: Inhibition of human CD45 using pNPP as substrate after 5 mins by spectrophotometric plate reader analysis
# In short: (§2)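 Enzyme preincubated 5 min at 27 °C with serially diluted inhibitor (from DMSO) in imidazole/NaCl buffer pH 7.0 with 0.01% Triton X-100 and 5 mM DTT. Started with pNPP (500 μM in assay) and read at 405 nm for 20 min. The pNPP KM was measured for each enzyme. Ki from nonlinear regression of substrate–velocity curves at several inhibitor levels; at least duplicate.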
# [7] = species on record: Homo sapiens; test: Selectivity ratio of Ki for human LAR to Ki for human STEP; in short: as §1
# [8] = molecular target: T4, Tyrosine-protein phosphatase non-receptor type 2; test: Inhibition of human TC-PTP using pNPP as substrate after 5 mins by spectrophotometric plate reader analysis
# In short: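 Selectivity assay using the STEP Ki protocol. Enzyme was preincubated 5 min at 27 °C with two- or three-fold inhibitor serial dilutions in DMSO, in imidazole/NaCl buffer at pH 7.0 with 0.01% Triton X-100 and 5 mM DTT. Reaction started with pNPP (500 μM in assay), read continuously at 405 nm for 20 min. Ki came from nonlinear regression of substrate-velocity curves, using this enzyme's pNPP KM; at least duplicate.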
# [9] = molecular target: Receptor-type tyrosine-protein phosphatase F (Homo sapiens, UniProt P10586); test: Inhibition of human LAR using pNPP as substrate after 5 mins by spectrophotometric plate reader analysis; in short: as §2
# Sequence of Receptor-type tyrosine-protein phosphatase F (P10586 whole entry): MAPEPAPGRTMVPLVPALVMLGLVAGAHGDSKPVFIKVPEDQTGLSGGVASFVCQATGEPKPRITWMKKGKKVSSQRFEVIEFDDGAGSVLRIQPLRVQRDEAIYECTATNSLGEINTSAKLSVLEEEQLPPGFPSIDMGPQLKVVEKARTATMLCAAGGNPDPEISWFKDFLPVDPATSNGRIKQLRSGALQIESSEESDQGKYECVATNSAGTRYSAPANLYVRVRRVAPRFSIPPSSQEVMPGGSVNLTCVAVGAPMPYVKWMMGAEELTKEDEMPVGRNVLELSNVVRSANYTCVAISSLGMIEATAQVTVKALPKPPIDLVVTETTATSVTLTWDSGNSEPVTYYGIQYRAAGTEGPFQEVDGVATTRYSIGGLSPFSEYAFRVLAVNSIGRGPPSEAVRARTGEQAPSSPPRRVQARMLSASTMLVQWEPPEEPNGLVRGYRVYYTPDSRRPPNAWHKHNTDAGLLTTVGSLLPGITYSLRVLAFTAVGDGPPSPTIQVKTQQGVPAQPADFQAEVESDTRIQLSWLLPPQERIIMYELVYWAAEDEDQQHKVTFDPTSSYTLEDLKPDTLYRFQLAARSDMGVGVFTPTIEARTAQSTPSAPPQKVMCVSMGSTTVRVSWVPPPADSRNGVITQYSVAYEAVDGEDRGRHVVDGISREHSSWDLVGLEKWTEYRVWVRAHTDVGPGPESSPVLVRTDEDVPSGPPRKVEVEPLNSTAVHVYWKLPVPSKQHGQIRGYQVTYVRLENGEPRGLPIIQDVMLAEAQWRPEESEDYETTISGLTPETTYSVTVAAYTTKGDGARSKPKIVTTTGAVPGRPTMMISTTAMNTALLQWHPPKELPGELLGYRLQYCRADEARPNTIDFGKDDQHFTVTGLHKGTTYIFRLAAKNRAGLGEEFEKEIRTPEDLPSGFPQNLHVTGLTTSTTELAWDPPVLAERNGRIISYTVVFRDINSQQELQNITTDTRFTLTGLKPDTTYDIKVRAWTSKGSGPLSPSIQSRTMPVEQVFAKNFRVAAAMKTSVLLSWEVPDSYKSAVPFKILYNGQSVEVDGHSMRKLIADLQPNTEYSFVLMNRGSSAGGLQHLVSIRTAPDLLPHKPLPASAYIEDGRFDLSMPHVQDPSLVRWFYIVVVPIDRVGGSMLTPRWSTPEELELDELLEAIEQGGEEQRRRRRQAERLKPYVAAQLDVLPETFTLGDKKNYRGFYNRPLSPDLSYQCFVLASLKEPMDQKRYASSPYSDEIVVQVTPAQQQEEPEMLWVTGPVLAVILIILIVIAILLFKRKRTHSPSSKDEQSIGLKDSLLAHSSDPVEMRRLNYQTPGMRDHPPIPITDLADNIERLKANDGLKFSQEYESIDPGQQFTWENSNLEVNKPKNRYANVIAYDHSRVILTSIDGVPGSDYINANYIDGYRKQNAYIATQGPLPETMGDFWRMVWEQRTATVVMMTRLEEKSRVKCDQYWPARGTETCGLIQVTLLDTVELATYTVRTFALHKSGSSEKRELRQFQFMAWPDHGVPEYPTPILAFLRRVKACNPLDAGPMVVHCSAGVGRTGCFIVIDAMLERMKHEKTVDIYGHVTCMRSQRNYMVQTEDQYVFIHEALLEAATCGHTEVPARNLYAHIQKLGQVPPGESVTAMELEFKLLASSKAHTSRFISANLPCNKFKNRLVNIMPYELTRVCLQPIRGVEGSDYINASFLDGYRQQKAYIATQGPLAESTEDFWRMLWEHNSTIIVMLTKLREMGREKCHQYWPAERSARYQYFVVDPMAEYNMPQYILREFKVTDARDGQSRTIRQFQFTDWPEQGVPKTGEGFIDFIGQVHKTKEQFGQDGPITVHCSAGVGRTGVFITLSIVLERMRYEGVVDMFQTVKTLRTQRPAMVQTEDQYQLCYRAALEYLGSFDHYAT
# [10] = substrate: COC(=O)[C@H](Cc1ccc(OP(=O)(O)O)cc1)NC(C)=O; test: (§3) Activity at human STEP measured for 20 mins by spectrophotometric plate reader analysis
# In short: (§4)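 Substrate KM by coupled assay: STEP 100 nM with MESG 400 μM, PNP 1 U/mL, 5 mM DTT in imidazole/NaCl buffer with Triton X-100, pH 7.0; preincubated 3 min at 27 °C, then started with substrate (about 0–3.00 mM in assay, from DMSO). Followed 20 min at 360 nm, 27 °C; KM from Michaelis–Menten fit of initial rates.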
# [11] = substrate: O=P(O)(O)Oc1cccc(Nc2ccccc2)c1; test: as §3; in short: as §4
# [12] = substrate: O=[N+]([O-])c1ccc(OP(=O)(O)O)cc1; test: as §3; in short: as §4
# [13] = substrate: O=P(O)(O)Oc1ccc(-c2ccccc2)cc1; test: as §3; in short: as §4
# [14] = substrate: O=C(Oc1cccc(OP(=O)(O)O)c1)c1ccccc1; test: as §3; in short: as §4
# [15] = substrate: CC(C)(C)CC(C)(C)c1ccc(OP(=O)(O)O)cc1; test: as §3; in short: as §4
# [16] = substrate: O=P(O)(O)Oc1cccc(-c2ccccc2)c1; test: as §3; in short: as §4
# [17] = substrate: CC(Cc1ccccc1)c1ccc(OP(=O)(O)O)cc1; test: as §3; in short: as §4
# [18] = substrate: O=P(O)(O)Oc1ccccc1; test: as §3; in short: as §4
# [19] = substrate: O=C(Cc1ccc(OP(=O)(O)O)cc1)Nc1ccccc1; test: as §3; in short: as §4
molecule,measurement,setting,value
O=P(O)(O)[C@@H](O)c1ccc(-c2cccc([C@@H](O)c3ccc(Cl)c(Cl)c3)c2)cc1,Ki,[1],88 µM
O=P(O)(O)C(F)(F)c1ccc(-c2ccccc2)cc1,Ki,[1],120 µM
O=P(O)(O)C(F)(F)c1cccc(-c2ccccc2)c1,Ki,[1],337 µM
CS(=O)(=O)Nc1ccccc1-c1ccc(C(F)(F)P(=O)(O)O)cc1,Ki,[1],673 µM
CS(=O)(=O)Nc1cccc(-c2ccc(C(F)(F)P(=O)(O)O)cc2)c1,Ki,[1],113 µM
O=P(O)(O)C(F)(F)c1cccc(-c2cccc(C3CCCCC3)c2O)c1,Ki,[2],150 µM
same,Ratio Ki,[3],> 25
same,Ratio Ki,[4],7.5
same,Ratio Ki,[5],3.6
same,Ki,[6],> 500 µM
same,Ratio Ki,[7],> 45
same,Ki,[8],71 µM
same,Ki,[9],> 900 µM
same,Ki,[1],20 µM
O=P(O)(O)C(F)(F)c1ccc(-c2cccc(Nc3ccccc3)c2)cc1,Ki,[1],112 µM
O=P(O)(O)[C@@H](O)c1ccc(-c2cccc([C@H](O)c3ccc(Cl)c(Cl)c3)c2)cc1,Ki,[1],93 µM
B1,Km,[10],378 µM
same,Km,[11],650 µM
same,Km,[12],745 µM
same,Km,[13],169 µM
same,Km,[14],327 µM
same,Km,[15],260 µM
same,Km,[16],277 µM
same,Km,[17],128 µM
same,Km,[18],2730 µM
same,Km,[19],133 µM
